From PubChem BioAssay
Sampled rows, rich in hits. Any-hit rate of the full collection: about 2.6%.
RAD54 inh: blocks human RAD54 Holliday junction branch migration; inhibition, % at 10.4 µM; AID 602329; actives 0.14% (n = 360,000); Q92698; FAM/BHQ fluorescence;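 active = mean normalized replicate activity at least 40 and at least half of replicates scoring 40 or more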;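 also: 0% = median of neutral control wells and 100% = median of positive control wells; inhibitors cause a drop in the FAM fluorescence signal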
E-selectin induc: E-selectin induction on HUVECs. P16581. HUVEC E-selectin immunofluorescence imaging; normalized: neutral wells 0, TNF-alpha wells 100. activation, % at 7.58 µM. actives 0.37% (n = 260,000);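 active = mean E-selectin-positive cell signal at least 10% of the positive control, reached in at least 60% of replicates, without over 20% cell loss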
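Assay system: HUVEC primary endothelial cells. Input: 3,000 HUVEC seeded per well. Doses: one compound dose added by pin transfer. Read-out basis: % PE-positive cells. Benchmarks: TNF-alpha high, DMSO low. Detection: immunofluorescence imaging. Buffer or medium: EGM-2, gelatin.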
AF4-AF9 inh: blocks AF4 peptide binding to human AF9; P42568; AlphaScreen, biotin-AF4 peptide binding to FLAG-AF9; inhibition, % at 10 µM; actives 0.47% (n = 350,000); AID 651704;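 active = every replicate reaching a set inhibition limit, whatever the replicate mean, cut at about 25% in these data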;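 also: 0% = plate neutral control median and 100% = total signal loss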
GSIS activator: GLuc luminescence reporter in INS-1E cells, primary screen for activators of glucose-dependent secretion of insulin. INS-1E GLuc reporter insulin secretion, 2-3 h. AID 743287. actives 0.61% (n = 370,000). activation, % at 16.6 µM;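 active = lowest replicate activation of at least 40%, so every replicate reaches that level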;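 also: 0% = median of neutral control wells and 100% = median of IBMX positive control wells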
rRNA inh HTS: selective bacterial rRNA inhibition in E. coli. E. coli WT GFP vs humanized-ribosome RFP mutants, fluorescence, 24 h; active compounds read low; DMSO median 0, no signal -100. GFP signal change (wild-type ribosome), % (no concentration beside the values). actives 1.6% (n = 350,000);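 active = significant combined selectivity score with lowered wild-type GFP, culture density cut under 30%, mutant RFP and density less affected; inactive = any of these conditions unmet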
RAD52 inh: inhibitors of human RAD52 DNA annealing; recombinant RAD52 DNA annealing, FRET fluorescence; inhibition, % at 18.7 µM; actives 0.46% (n = 360,000);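 active = every replicate showing at least 50% inhibition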
Target sequence (P43351 whole entry, looked up): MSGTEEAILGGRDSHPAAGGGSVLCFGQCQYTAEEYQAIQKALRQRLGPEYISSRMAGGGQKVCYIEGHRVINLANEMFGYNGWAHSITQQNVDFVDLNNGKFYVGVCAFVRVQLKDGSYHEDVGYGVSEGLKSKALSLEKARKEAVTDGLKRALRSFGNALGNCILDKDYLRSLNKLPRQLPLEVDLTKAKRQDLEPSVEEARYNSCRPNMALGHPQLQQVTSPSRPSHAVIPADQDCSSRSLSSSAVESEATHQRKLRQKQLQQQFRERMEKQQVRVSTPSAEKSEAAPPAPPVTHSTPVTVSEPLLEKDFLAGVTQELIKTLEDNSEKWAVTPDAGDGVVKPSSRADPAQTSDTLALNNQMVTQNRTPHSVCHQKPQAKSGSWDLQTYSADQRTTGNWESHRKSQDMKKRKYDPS
The depositor's hits bear a star; ! = not active in a repeat.

CCCCC(C(=O)NCCC(C)C)N(CCCN1CCOCC1)C(=O)c1snc(C(N)=O)c1N (centres undefined) was read as RAD54 inh 5 and GSIS activator 54*.
`COc1cccc(CNC(=O)c2cc3c(c(-c4cccc(-c5ccc(C#N)cc5)c4)n2)[C@H](CCO)N([S@@](=O)C(C)(C)C)C3)c1` gave RAD54 inh -1, E-selectin induc 60*, AF4-AF9 inh 5, GSIS activator -17, rRNA inh HTS -14 and RAD52 inh -77.
`Nc1ccc(S(=O)(=O)Nc2nccc(/C=C/c3cccc([N+](=O)[O-])c3)n2)cc1` gave RAD54 inh 3, E-selectin induc 0, AF4-AF9 inh -2, GSIS activator 70*, rRNA inh HTS 10 and RAD52 inh -14.
CC1Cc2ccccc2N1C(=O)COC(=O)c1cccc(Br)c1 (centres undefined) was read as RAD54 inh -5, AF4-AF9 inh 1, GSIS activator -24, rRNA inh HTS -32* and RAD52 inh -20.
Screening O=C(NCCN1CCN(Cc2ccccc2)CC1)Nc1cc(Cl)cc(Cl)c1 returned RAD54 inh -7, E-selectin induc 0, AF4-AF9 inh 7, GSIS activator -20, rRNA inh HTS -49* and RAD52 inh -5.
For O=C(NC(O)C(=O)c1ccccc1)c1cccs1 (centres undefined) the results were RAD54 inh -13, AF4-AF9 inh -25, GSIS activator -6, rRNA inh HTS 2 and RAD52 inh -19.
Screening COc1ccc(C(=O)C2CCCN(Cc3ccc4nonc4c3)C2)c(OC)c1 (centres undefined) returned RAD54 inh -6, E-selectin induc 1, AF4-AF9 inh 20, GSIS activator -23, rRNA inh HTS -28* and RAD52 inh -25.
C(=C\c1ccccc1)/C=N/N1CCN(Cc2ccccc2)CC1 was read as E-selectin induc 0, AF4-AF9 inh 44*, GSIS activator -8, rRNA inh HTS -25* and RAD52 inh -8.
`Nc1nc(NCc2ccccc2)nc(NCc2ccccc2)c1[N+](=O)[O-]` gave RAD54 inh -4 and GSIS activator 46*.
C[C@@H]1CCCCO[C@@H](CN(C)S(C)(=O)=O)[C@H](C)CN([C@H](C)CO)C(=O)c2cc(NC(=O)Nc3cccc4ccccc34)ccc2O1 was read as RAD54 inh 3, E-selectin induc 0, AF4-AF9 inh 4, GSIS activator -5, rRNA inh HTS -1 and RAD52 inh 29.
Cc1ccc(S(=O)(=O)NCc2csc(-c3cccs3)n2)cc1 was read as E-selectin induc 7, AF4-AF9 inh -3, GSIS activator 48*, rRNA inh HTS -3 and RAD52 inh -9.
Screening COc1ccc(NC(=O)Nc2ccc3c(c2)[C@@H]2C[C@H](CC(=O)N4CCCCC4)O[C@@H](CO)[C@@H]2O3)cc1 returned RAD54 inh 0, E-selectin induc 0, AF4-AF9 inh 4, GSIS activator -2, rRNA inh HTS -4 and RAD52 inh -3.
For C=CCn1c(Sc2ncc([N+](=O)[O-])s2)n[nH]c1=O the results were RAD54 inh 6, E-selectin induc -1, AF4-AF9 inh 1, rRNA inh HTS -28* and RAD52 inh -5.
O=C(C[C@@H]1CC[C@H](NC(=O)C2CCC2)[C@H](CO)O1)NCC1CC1 was read as RAD54 inh 1, E-selectin induc 0, AF4-AF9 inh -1, GSIS activator 3, rRNA inh HTS 1 and RAD52 inh -4.
For O=C(COC(=O)c1ccc(-n2cnnn2)cc1)c1ccc(Br)cc1 the results were RAD54 inh 8, E-selectin induc 27*, AF4-AF9 inh 1, GSIS activator 10, rRNA inh HTS 4 and RAD52 inh -16.
CC(NS(=O)(=O)OCC(Cl)(Cl)Cl)c1ccc(Br)cc1 (centres undefined) was read as RAD54 inh 10, E-selectin induc 0, AF4-AF9 inh -4, rRNA inh HTS -23* and RAD52 inh -4.
For Cc1sc2nc(SC3CCOC3=O)n(Cc3ccccc3)c(=O)c2c1C (centres undefined) the results were AF4-AF9 inh 1, GSIS activator -5, rRNA inh HTS -24 and RAD52 inh -10.
`Cc1cc(C)c2c(c1)OC(=O)CC2c1ccc2c(c1)OCO2` (centres undefined) gave RAD54 inh 0, E-selectin induc 2, AF4-AF9 inh 3, GSIS activator -33, rRNA inh HTS -37 and RAD52 inh 0.
For CCS(=O)(=O)NCC[C@H]1CC[C@H](NC(=O)C2CC2)[C@H](CO)O1 the results were E-selectin induc 0, AF4-AF9 inh -3, GSIS activator 6, rRNA inh HTS 1 and RAD52 inh -7.
For O=C1O[C@H](c2ccccc2)[C@H](c2ccccc2)N2[C@H]1[C@@H](C(=O)Nc1nc3ccccc3s1)[C@]1(C(=O)Nc3ccc(C#CCCO)cc31)[C@H]2c1ccc(OCCO)cc1 the results were RAD54 inh 1, AF4-AF9 inh -3 and RAD52 inh -7.
C[C@@H](NC(=O)C[C@@H]1CC[C@H](NC(=O)C2CC2)[C@H](CO)O1)c1ccccc1 was read as RAD54 inh -1, E-selectin induc 0, AF4-AF9 inh -1, GSIS activator 12, rRNA inh HTS 2 and RAD52 inh -5.
`CCn1ccc(C(=O)Nc2ccc(N(C)C(C)=O)cc2)n1` gave RAD54 inh 7 and GSIS activator 11.
`CC1CCC/C(=C\c2ccc(O)cc2)C1=O` (centres undefined) gave RAD54 inh 3, E-selectin induc 1, AF4-AF9 inh 3 and RAD52 inh -10.
For COc1ccc(S(=O)(=O)Nc2ccc3c(c2)CC(=O)N([C@@H](C)CO)C[C@@H](C)[C@H](CN(C)Cc2ccc(-c4ccccc4)cc2)O3)cc1 the results were RAD54 inh -14, E-selectin induc 0, AF4-AF9 inh -1, GSIS activator 6, rRNA inh HTS -3 and RAD52 inh -7.
`CN1CCC(=C2c3ccccc3C=Cc3ccccc32)CC1` gave RAD54 inh 8, E-selectin induc 0, AF4-AF9 inh 1, GSIS activator -16, rRNA inh HTS -8 and RAD52 inh 7.
For COc1ccccc1C#Cc1ccc([C@@H]2[C@@H](CO)N3CCCCN(C(=O)C4CCCC4)C[C@H]23)cc1 the results were RAD54 inh -8, AF4-AF9 inh 0 and RAD52 inh 62*.
For C[C@H](CO)N1C[C@H](C)[C@H](CN(C)C(=O)Nc2ccc(C(F)(F)F)cc2)Oc2c(NS(=O)(=O)c3ccc(Cl)cc3)cccc2C1=O the results were RAD54 inh -2, E-selectin induc 1, AF4-AF9 inh 1, GSIS activator 11, rRNA inh HTS -1 and RAD52 inh -31.
